ChEMBL document CHEMBL3576819, “Design, synthesis, biological evaluation and molecular docking studies of phenylpropanoid derivatives as potent anti-hepatitis B virus agents” (Eur J Med Chem, 2015)

Experiments:
Hepatitis B virus [1] = assay: Antiviral activity against Hepatitis B virus infected in human HepG2.2.15 cells assessed as inhibition of HBeAg secretion at 37.5 uM after 3 days by ELISA; type: functional; details: HepG2 2.2.15, 72 h
Procedure, shortened: (§1)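 HepG2.2.15 cells (MEM, 10% FBS, 380 µg/ml G418) seeded at 1×10^5 cells/ml, held 24 h at 37 °C, then treated with various drug concentrations; medium with drug renewed every 3 d for up to 9 d. Culture medium sampled on days 3, 6 and 9, stored at -20 °C, and assayed for secreted antigen. Lamivudine as positive control; IC50 = 50% inhibition of secretion; means of at least two experiments.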

Hepatitis B virus [2] = assay: Antiviral activity against Hepatitis B virus infected in human HepG2.2.15 cells assessed as inhibition of HBsAg secretion at 75 uM after 9 days by ELISA; type: functional; details: HepG2 2.2.15, 216 h; procedure, shortened: as §1
[3] = Selectivity index, ratio of CC50 for human HepG2.2.15 cells to IC50 for Hepatitis B virus infected in human HepG2.2.15 cells assessed as inhibition of HBeAg secretion; type: functional
Procedure, shortened: (§2)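 Selectivity index computed as CC50/IC50, with CC50 from cell death of HepG2.2.15 cells after 9 days of treatment (OD 450 nm) and IC50 from 50% inhibition of HBeAg or HBsAg secretion in the same cells; medium with drug renewed every 3 d.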

Hepatitis B virus [4] = assay: Antiviral activity against Hepatitis B virus infected in human HepG2.2.15 cells assessed as inhibition of HBeAg secretion at 150 uM after 6 days by ELISA; type: functional; details: HepG2 2.2.15, 144 h; procedure, shortened: as §1
Hepatitis B virus [5] = assay: Antiviral activity against Hepatitis B virus infected in human HepG2.2.15 cells assessed as inhibition of HBeAg secretion at 150 uM after 3 days by ELISA; type: functional; details: HepG2 2.2.15, 72 h; procedure, shortened: as §1
Hepatitis B virus [6] = assay: Antiviral activity against Hepatitis B virus infected in human HepG2.2.15 cells assessed as inhibition of HBeAg secretion at 300 uM after 3 days by ELISA; type: functional; details: HepG2 2.2.15, 72 h; procedure, shortened: as §1
Hepatitis B virus [7] = assay: Antiviral activity against Hepatitis B virus infected in human HepG2.2.15 cells assessed as cell survival at 150 uM after 9 days (reference value: 100%); type: functional; details: HepG2 2.2.15, 216 h
Procedure, shortened: (§3)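 HepG2.2.15 cells (MEM, 10% FBS, 380 µg/ml G418, 37 °C, 5% CO2) seeded at 1×10^5 cells/ml, cultured 24 h, then exposed to various drug concentrations; drug-containing medium renewed every 3 d. OD read at 450 nm after 9 days; percent cell death calculated; CC50 = concentration killing 50% of cells. Means of at least two experiments.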

Hepatitis B virus [8] = assay: Antiviral activity against Hepatitis B virus infected in human HepG2.2.15 cells assessed as inhibition of HBsAg secretion at 37.5 uM after 9 days by ELISA; type: functional; details: HepG2 2.2.15, 216 h; procedure, shortened: as §1
[9] = Selectivity index, ratio of CC50 for human HepG2.2.15 cells to IC50 for Hepatitis B virus infected in human HepG2.2.15 cells assessed as inhibition of HBsAg secretion; type: functional; procedure, shortened: as §2
Hepatitis B virus [10] = assay: Antiviral activity against Hepatitis B virus infected in human HepG2.2.15 cells assessed as inhibition of HBsAg secretion at 300 uM after 9 days by ELISA; type: functional; details: HepG2 2.2.15, 216 h; procedure, shortened: as §1
Hepatitis B virus [11] = assay: Antiviral activity against Hepatitis B virus infected in human HepG2.2.15 cells assessed as inhibition of HBsAg secretion at 300 uM after 3 days by ELISA; type: functional; details: HepG2 2.2.15, 72 h; procedure, shortened: as §1
Hepatitis B virus [12] = assay: Antiviral activity against Hepatitis B virus infected in human HepG2.2.15 cells assessed as inhibition of HBsAg secretion by ELISA; type: functional, organism-based; details: HepG2 2.2.15; procedure, shortened: as §1
Hepatitis B virus [13] = assay: Antiviral activity against Hepatitis B virus infected in human HepG2.2.15 cells assessed as inhibition of HBeAg secretion at 75 uM after 9 days by ELISA; type: functional; details: HepG2 2.2.15, 216 h; procedure, shortened: as §1
Hepatitis B virus [14] = assay: Antiviral activity against Hepatitis B virus infected in human HepG2.2.15 cells assessed as inhibition of HBeAg secretion at 37.5 uM after 6 days by ELISA; type: functional; details: HepG2 2.2.15, 144 h; procedure, shortened: as §1
Hepatitis B virus [15] = assay: Antiviral activity against Hepatitis B virus infected in human HepG2.2.15 cells assessed as inhibition of HBsAg secretion at 75 uM after 6 days by ELISA; type: functional; details: HepG2 2.2.15, 144 h; procedure, shortened: as §1
Hepatitis B virus [16] = assay: Antiviral activity against Hepatitis B virus infected in human HepG2.2.15 cells assessed as cell survival at 75 uM after 9 days (reference value: 100%); type: functional; details: HepG2 2.2.15, 216 h; procedure, shortened: as §3
Hepatitis B virus [17] = assay: Antiviral activity against Hepatitis B virus infected in human HepG2.2.15 cells assessed as inhibition of HBsAg secretion at 300 uM after 6 days by ELISA; type: functional; details: HepG2 2.2.15, 144 h; procedure, shortened: as §1
Hepatitis B virus [18] = assay: Antiviral activity against Hepatitis B virus infected in human HepG2.2.15 cells assessed as inhibition of HBeAg secretion at 300 uM after 9 days by ELISA; type: functional; details: HepG2 2.2.15, 216 h; procedure, shortened: as §1
Hepatitis B virus [19] = assay: Antiviral activity against Hepatitis B virus infected in human HepG2.2.15 cells assessed as inhibition of HBsAg secretion at 75 uM after 3 days by ELISA; type: functional; details: HepG2 2.2.15, 72 h; procedure, shortened: as §1
Hepatitis B virus [20] = assay: Antiviral activity against Hepatitis B virus infected in human HepG2.2.15 cells assessed as inhibition of HBeAg secretion at 300 uM after 6 days by ELISA; type: functional; details: HepG2 2.2.15, 144 h; procedure, shortened: as §1
[21] = Cytotoxicity against human HepG2.2.15 cells assessed as cell death after 9 days by MTT assay; type: cell-based, HepG2 2.2.15; procedure, shortened: as §3
Hepatitis B virus [22] = assay: Antiviral activity against Hepatitis B virus infected in human HepG2.2.15 cells assessed as inhibition of HBsAg secretion at 150 uM after 6 days by ELISA; type: functional; details: HepG2 2.2.15, 144 h; procedure, shortened: as §1
Hepatitis B virus [23] = assay: Antiviral activity against Hepatitis B virus infected in human HepG2.2.15 cells assessed as cell survival at 37.5 uM after 9 days (reference value: 100%); type: functional; details: HepG2 2.2.15, 216 h; procedure, shortened: as §3
Hepatitis B virus [24] = assay: Antiviral activity against Hepatitis B virus infected in human HepG2.2.15 cells assessed as inhibition of HBsAg secretion at 37.5 uM after 6 days by ELISA; type: functional; details: HepG2 2.2.15, 144 h; procedure, shortened: as §1
Hepatitis B virus [25] = assay: Antiviral activity against Hepatitis B virus infected in human HepG2.2.15 cells assessed as inhibition of HBsAg secretion at 150 uM after 9 days by ELISA; type: functional; details: HepG2 2.2.15, 216 h; procedure, shortened: as §1
Hepatitis B virus [26] = assay: Antiviral activity against Hepatitis B virus infected in human HepG2.2.15 cells assessed as inhibition of HBsAg secretion at 150 uM after 3 days by ELISA; type: functional; details: HepG2 2.2.15, 72 h; procedure, shortened: as §1
Hepatitis B virus [27] = assay: Antiviral activity against Hepatitis B virus infected in human HepG2.2.15 cells assessed as inhibition of HBeAg secretion by ELISA; type: functional, organism-based; details: HepG2 2.2.15; procedure, shortened: as §1
Hepatitis B virus [28] = assay: Antiviral activity against Hepatitis B virus infected in human HepG2.2.15 cells assessed as inhibition of HBeAg secretion at 37.5 uM after 9 days by ELISA; type: functional; details: HepG2 2.2.15, 216 h; procedure, shortened: as §1
Hepatitis B virus [29] = assay: Antiviral activity against Hepatitis B virus infected in human HepG2.2.15 cells assessed as inhibition of HBeAg secretion at 75 uM after 6 days by ELISA; type: functional; details: HepG2 2.2.15, 144 h; procedure, shortened: as §1
Hepatitis B virus [30] = assay: Antiviral activity against Hepatitis B virus infected in human HepG2.2.15 cells assessed as inhibition of HBeAg secretion at 150 uM after 9 days by ELISA; type: functional; details: HepG2 2.2.15, 216 h; procedure, shortened: as §1
Hepatitis B virus [31] = assay: Antiviral activity against Hepatitis B virus infected in human HepG2.2.15 cells assessed as cell survival at 300 uM after 9 days (reference value: 100%); type: functional; details: HepG2 2.2.15, 216 h; procedure, shortened: as §3
Hepatitis B virus [32] = assay: Antiviral activity against Hepatitis B virus infected in human HepG2.2.15 cells assessed as inhibition of HBeAg secretion at 75 uM after 3 days by ELISA; type: functional; details: HepG2 2.2.15, 72 h; procedure, shortened: as §1

## COc1ccc(/C=C/C(=O)O/N=C/c2ccccn2)cc1OC
Hepatitis B virus [1]
  inhibition at 37.5 µM: 19.3%
Hepatitis B virus [2]
  inhibition at 75 µM: 36.7%
[3]
  Ratio CC50/IC50: 3.37
Hepatitis B virus [4]
  inhibition at 150 µM: 47.4%
Hepatitis B virus [5]
  inhibition at 150 µM: 36.7%
Hepatitis B virus [6]
  inhibition at 300 µM: 50.4%
Hepatitis B virus [7]
  viability at 150 µM: 102%
Hepatitis B virus [8]
  inhibition at 37.5 µM: 19.8%
[9]
  Ratio CC50/IC50: 3.59
Hepatitis B virus [10]
  inhibition at 300 µM: 61.3%
Hepatitis B virus [11]
  inhibition at 300 µM: 13.3%
Hepatitis B virus [12]
  IC50: 152 µM
Hepatitis B virus [13]
  inhibition at 75 µM: 40.3%
Hepatitis B virus [14]
  inhibition at 37.5 µM: 24.7%
Hepatitis B virus [15]
  inhibition at 75 µM: 19.5%
Hepatitis B virus [16]
  viability at 75 µM: 104%
Hepatitis B virus [17]
  inhibition at 300 µM: 32.8%
Hepatitis B virus [18]
  inhibition at 300 µM: 59.2%
Hepatitis B virus [19]
  inhibition at 75 µM: 2.54%
Hepatitis B virus [20]
  inhibition at 300 µM: 56.9%
[21]
  CC50 at 216 h: 545 µM
Hepatitis B virus [22]
  inhibition at 150 µM: 26.8%
Hepatitis B virus [23]
  viability at 37.5 µM: 107%
Hepatitis B virus [24]
  inhibition at 37.5 µM: 11.2%
Hepatitis B virus [25]
  inhibition at 150 µM: 54.5%
Hepatitis B virus [26]
  inhibition at 150 µM: 10.8%
Hepatitis B virus [27]
  IC50: 162 µM
Hepatitis B virus [28]
  inhibition at 37.5 µM: 27%
Hepatitis B virus [29]
  inhibition at 75 µM: 32.9%
Hepatitis B virus [30]
  inhibition at 150 µM: 48.4%
Hepatitis B virus [31]
  viability at 300 µM: 99.5%
Hepatitis B virus [32]
  inhibition at 75 µM: 27.7%

## O/N=C/c1ccccn1
[3]
  Ratio CC50/IC50: 0.86
[9]
  Ratio CC50/IC50: 1.04
Hepatitis B virus [12]
  IC50: 387 µM
[21]
  CC50 at 216 h: 402 µM
Hepatitis B virus [27]
  IC50: 469 µM

## O/N=C/c1cccs1 [2-THIOPHENECARBOXALDEHYDE OXIME]
[3]
  Ratio CC50/IC50: 1.3
[9]
  Ratio CC50/IC50: 1.59
Hepatitis B virus [12]
  IC50: 354 µM
[21]
  CC50 at 216 h: 562 µM
Hepatitis B virus [27]
  IC50: 431 µM

## COc1ccc(C=O)cc1OC [3,4-DIMETHOXYBENZALDEHYDE]
[21]
  CC50 at 216 h: > 1500 µM

## COc1ccc(/C=C/C(=O)O)cc1OC [O,O'-DIMETHYLCAFFEIC ACID]
[3]
  Ratio CC50/IC50: <0.89
[9]
  Ratio CC50/IC50: <0.89
Hepatitis B virus [12]
  IC50: > 600 µM
[21]
  CC50 at 216 h: 535 µM
Hepatitis B virus [27]
  IC50: > 600 µM

## O=Cc1ccc2c(c1)OCO2 [PIPERONAL]
[21]
  CC50 at 216 h: 1290 µM

## COc1cc(/C=C/C(=O)O)cc(OC)c1OC [SINAPIC ACID METHYL ETHER]
[3]
  Ratio CC50/IC50: <1.39
[9]
  Ratio CC50/IC50: <1.39
Hepatitis B virus [12]
  IC50: > 600 µM
[21]
  CC50 at 216 h: 834 µM
Hepatitis B virus [27]
  IC50: > 600 µM
